In ChEMBL document CHEMBL3351723, “New derivatives of lupane triterpenoids disturb breast cancer mitochondria and induce cell death” (Bioorg Med Chem, 2014):
Activity calls are given as the source filed them. The rule behind the calls is not given here.

What was measured:
Liver microsome [1] = assay: Effect on mitochondrial transmembrane potential in Wistar Han rat liver mitochondria energized with succinate assessed as time duration of lag phase at 0.133 ug/mg of protein (reference value: 82.8 +/- 23.5 sec); assay type: functional
How it was run: (§1)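 Isolated male Wistar rat liver mitochondria (1.5 mg protein) in 125 mM sucrose, 65 mM KCl, 5 mM KH2PO4, 2.5 mM MgCl2, 5 mM HEPES pH 7.4, 30°C, with 3 μM TPP+. Compound added for 1 min, then 10 mM succinate plus 3 μM rotenone. State 3 started with ADP (83.3 nmol/mg protein). ΔΨ read with a TPP+-selective electrode and calculated by the Kamo equation without binding correction.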

Liver microsome [2] = assay: Effect on mitochondrial transmembrane potential in Wistar Han rat liver mitochondria energized with succinate assessed as mitochondrial transmembrane electropotential at 0.333 ug/mg of protein (reference value: 216.0 +/- 7.4 mV); assay type: functional
Liver microsome [3] = assay: Effect on mitochondrial transmembrane potential in Wistar Han rat liver mitochondria energized with succinate assessed as time duration of lag phase at 0.667 ug/mg of protein (reference value: 82.8 +/- 23.5 sec); assay type: functional; how it was run: as §1
Liver microsome [4] = assay: Effect on mitochondrial transmembrane potential in Wistar Han rat liver mitochondria energized with succinate assessed as time duration of lag phase at 1.333 ug/mg of protein (reference value: 82.8 +/- 23.5 sec); assay type: functional; how it was run: as §1
Liver microsome [5] = assay: Effect on mitochondrial transmembrane potential in Wistar Han rat liver mitochondria energized with succinate assessed as time duration of lag phase at 0.333 ug/mg of protein (reference value: 82.8 +/- 23.5 sec); assay type: functional; how it was run: as §1
Liver microsome [6] = assay: Effect on mitochondrial transmembrane potential in Wistar Han rat liver mitochondria energized with succinate assessed as mitochondrial transmembrane electropotential at 1.333 ug/mg of protein (reference value: 216.0 +/- 7.4 mV); assay type: functional; how it was run: as §1
Liver microsome [7] = assay: Effect on mitochondrial transmembrane potential in Wistar Han rat liver mitochondria energized with succinate assessed as ADP depolarization at 1.333 ug/mg of protein (reference value: 34.7 +/- 1.4 mV); assay type: functional
Liver microsome [8] = assay: Effect on mitochondrial transmembrane potential in Wistar Han rat liver mitochondria energized with succinate assessed as ADP depolarization at 0.067 ug/mg of protein (reference value: 25.3 +/- 2.1 mV); assay type: functional
Liver microsome [9] = assay: Effect on mitochondrial transmembrane potential in Wistar Han rat liver mitochondria energized with succinate assessed as mitochondrial transmembrane electropotential at 0.06 ug/mg of protein (reference value: 204.2 +/- 5.6 mV); assay type: functional
Liver microsome [10] = assay: Effect on mitochondrial transmembrane potential in Wistar Han rat liver mitochondria energized with succinate assessed as ADP depolarization at 1.333 ug/mg of protein (reference value: 25.3 +/- 2.1 mV); assay type: functional
MCF7 = assay: Cytotoxicity against human MCF7 cells at 0.125 to 2 ug/ml after 1 to 5 days by sulforhodamine B assay; assay type: functional, cell-based
How it was run: (§2)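 Sulforhodamine B growth assay in high-glucose DMEM with 10% FBS. Cancer cells seeded at 1×10^4 cells/ml; compound (0.125–2 μg/ml) added 24 h after seeding and left for 1, 3 or 5 days. Cells fixed, total mass stained. Expressed as % of untreated cells at the same time point. Mean ± SEM, five independent experiments.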

Liver microsome [11] = assay: Effect on mitochondrial transmembrane potential in Wistar Han rat liver mitochondria energized with succinate assessed as ADP depolarization at 0.133 ug/mg of protein (reference value: 25.3 +/- 2.1 mV); assay type: functional
Liver microsome [12] = assay: Effect on mitochondrial transmembrane potential in Wistar Han rat liver mitochondria energized with succinate assessed as ADP depolarization at 0.667 ug/mg of protein (reference value: 25.3 +/- 2.1 mV); assay type: functional
[13] = Induction of apoptosis in human MCF12A cells assessed as distribution of mitochondrial polarization and morphology at 0.25 ug/ml after 6 hrs by confocal microscopy; assay type: cell-based; settings: mcf-12a
How it was run: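 Cells were seeded on glass coverslips and left to attach for 24 h. They were then exposed to vehicle or 0.25 μg/ml compound for 6 h. For the last 30 min they were loaded with 100 nM TMRM in saline buffer with 15 mM glucose, and the probe was kept present during imaging. Mitochondrial polarization and morphology were imaged by fluorescence microscopy, and the TMRM fluorescence standard deviation was quantified. Four independent preparations, mean ± SEM.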

MDA-MB-231 = assay: Cytotoxicity against human MDA-MB-231 cells at 0.125 to 2 ug/ml after 1 to 5 days by sulforhodamine B assay; assay type: functional, cell-based; how it was run: as §2
Liver microsome [14] = assay: Effect on mitochondrial transmembrane potential in Wistar Han rat liver mitochondria energized with succinate assessed as time duration of lag phase at 0.133 ug/mg of protein (reference value: 33.0 +/- 4.6 sec); assay type: functional; how it was run: as §1
Liver microsome [15] = assay: Effect on mitochondrial transmembrane potential in Wistar Han rat liver mitochondria energized with succinate assessed as ADP depolarization at 1.333 ug/mg of protein (reference value: 34.6 +/- 1.9 mV); assay type: functional
Liver microsome [16] = assay: Effect on mitochondrial transmembrane potential in Wistar Han rat liver mitochondria energized with succinate assessed as time duration of lag phase at 0.333 ug/mg of protein Rvb = 46.7 +/- 3.9 sec); assay type: functional; how it was run: as §1
Liver microsome [17] = assay: Effect on mitochondrial transmembrane potential in Wistar Han rat liver mitochondria energized with succinate assessed as time duration of lag phase at 1.333 ug/mg of protein Rvb = 46.7 +/- 3.9 sec); assay type: functional; how it was run: as §1
Liver microsome [18] = assay: Effect on mitochondrial transmembrane potential in Wistar Han rat liver mitochondria energized with succinate assessed as mitochondrial transmembrane electropotential at 0.333 ug/mg of protein (reference value: 220.6 +/- 2.5 mV); assay type: functional
Liver microsome [19] = assay: Effect on mitochondrial transmembrane potential in Wistar Han rat liver mitochondria energized with succinate assessed as mitochondrial transmembrane electropotential at 0.667 ug/mg of protein (reference value: 220.6 +/- 2.5 mV); assay type: functional; how it was run: as §1
Hs-578T = assay: Cytotoxicity against human Hs578T cells at 0.125 to 2 ug/ml incubated for 6 hrs folowed by drug wash out and fresh medium addition and measured 3 days after wash out; assay type: functional, cell-based
Liver microsome [20] = assay: Effect on mitochondrial transmembrane potential in Wistar Han rat liver mitochondria energized with succinate assessed as time duration of lag phase at 0.133 ug/mg of protein (reference value: 40.5 +/- 4.5 sec); assay type: functional; how it was run: as §1
Liver microsome [21] = assay: Effect on mitochondrial transmembrane potential in Wistar Han rat liver mitochondria energized with succinate assessed as ADP depolarization at 0.067 ug/mg of protein (reference value: 23.9 +/- 3.3 mV); assay type: functional
[22] = tested on: Liver mitochondria (Rattus norvegicus); assay: Effect on mitochondrial transmembrane potential in Wistar Han rat liver mitochondria energized with succinate assessed as time duration of lag phase at 0.333 ug/mg of protein (reference value: 40.5 +/- 4.5 sec)
Liver microsome [23] = assay: Effect on mitochondrial transmembrane potential in Wistar Han rat liver mitochondria energized with succinate assessed as mitochondrial transmembrane electropotential at 0.06 ug/mg of protein (reference value: 198.0 +/- 5.6 mV); assay type: functional

With C=C(C)[C@@H]1CC[C@]2(COC(=O)C[n+]3ccc(N(C)C)cc3)CC[C@]3(C)[C@H](CC[C@@H]4[C@@]5(C)CC[C@H](OC(=O)C[n+]6ccc(N(C)C)cc6)C(C)(C)[C@@H]5CC[C@]43C)[C@@H]12.[Cl-].[Cl-] the TIME (Liver microsome [1]) was 0.0233 h, the Activity (Liver microsome [2]) was 208 mV and the TIME (Liver microsome [3]) was 0.026 h. For the same molecule, the TIME (Liver microsome [4]) was 0.033 h, the TIME (Liver microsome [5]) was 0.0217 h and the Activity (Liver microsome [6]) was 201 mV. For the same molecule, the Activity (Liver microsome [7]) was 25.2 mV.
For C=C(C)[C@@H]1CC[C@]2(COC(=O)CC[n+]3ccc(N(C)C)cc3)CC[C@]3(C)[C@H](CC[C@@H]4[C@@]5(C)CC[C@H](OC(=O)CC[n+]6ccc(N(C)C)cc6)C(C)(C)[C@@H]5CC[C@]43C)[C@@H]12.[Cl-].[Cl-], the Activity (Liver microsome [8]) was 24.7 mV, the Activity (Liver microsome [9]) was 206 mV and the Activity (Liver microsome [10]) was 20.3 mV. For the same molecule, the inhibition (MCF7) was “Active”, the Activity (Liver microsome [11]) was 26.2 mV and the Activity (Liver microsome [12]) was 23.1 mV. For the same molecule, the Activity [13] was “Non-toxic”, the inhibition (MDA-MB-231) was “Active” and the TIME (Liver microsome [14]) was 0.00867 h.
For C=C(C)[C@@H]1CC[C@]2(COC(=O)C[N+](C)(C)C(C)C)CC[C@]3(C)[C@H](CC[C@@H]4[C@@]5(C)CC[C@H](OC(=O)C[N+](C)(C)C(C)C)C(C)(C)[C@@H]5CC[C@]43C)[C@@H]12.[Cl-].[Cl-], the Activity (Liver microsome [15]) was 19.8 mV, the TIME (Liver microsome [16]) was 0.0129 h and the TIME (Liver microsome [17]) was 0.0144 h. For the same molecule, the Activity (Liver microsome [18]) was 213 mV and the Activity (Liver microsome [19]) was 211 mV.
In the case of C=C(C)[C@@H]1CC[C@]2(COC(=O)C(CC)[n+]3ccc(N(C)C)cc3)CC[C@]3(C)[C@H](CC[C@@H]4[C@@]5(C)CC[C@H](OC(=O)C(CC)[n+]6ccc(N(C)C)cc6)C(C)(C)[C@@H]5CC[C@]43C)[C@@H]12 (stereo partly specified), the inhibition (Hs-578T) was “Active”, the TIME (Liver microsome [20]) was 0.0122 h and the Activity (Liver microsome [21]) was 22.3 mV. It also gave a TIME [22] of 0.0121 h and an Activity (Liver microsome [23]) of 198 mV.
